# Measured values published in ChEMBL document CHEMBL4017460, “A Tobramycin Vector Enhances Synergy and Efficacy of Efflux Pump Inhibitors against Multidrug-Resistant Gram-Negative Bacteria” (J Med Chem, 2017).
# The source made the active and inactive calls. The calls are words filed in the database; no cut-off is given here.
# Columns and labels:
# [1] = system: Pseudomonas aeruginosa PAO1; test: Inhibition of RND efflux pump in Pseudomonas aeruginosa PAO1 assessed as potentiation of minocycline-induced antibacterial activity by measuring minocycline MIC at 8 ug/ml after 18 to 24 hrs by microbroth dilution assay (reference value: 8 ug/ml)
# Procedure, shortened: (§1)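 Absolute minocycline MIC taken from checkerboard broth dilution with a fixed 8 μg/mL adjuvant. Inoculum was a 0.5 McFarland saline suspension diluted 1:50 in MHB, incubated 37 °C for 18 h. MIC is the lowest concentration with no growth.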
# Pseudomonas aeruginosa [2] = test: Antibacterial activity against Pseudomonas aeruginosa PAO1 after 18 to 24 hrs by microbroth dilution assay; assay type: functional
# Procedure, shortened: (§2)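 Checkerboard in MHB: antibiotic 2-fold diluted along one axis, test agent 2-fold diluted along the other. Overnight culture standardized to 0.5 McFarland in saline, diluted 1:50 in MHB, added to wells, incubated 37 °C for 18 h. MIC is the lowest concentration with no growth. FIC = MIC in combination / MIC alone; FIC index = sum of both FICs.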
# [3] = system: Pseudomonas aeruginosa PAO1; test: Inhibition of RND efflux pump in Pseudomonas aeruginosa PAO1 assessed as potentiation of minocycline-induced antibacterial activity at 8 ug/ml after 18 to 24 hrs by checker board assay; procedure, shortened: as §2
# [4] = system: Pseudomonas aeruginosa PAO1; test: Inhibition of RND efflux pump in Pseudomonas aeruginosa PAO1 assessed as potentiation of minocycline-induced antibacterial activity by measuring fold reduction in minocycline MIC at 8 ug/ml after 18 to 24 hrs by microbroth dilution assay relative to minocycline alone; procedure, shortened: as §1
# [5] = Toxicity in Galleria mellonella assessed as death at 100 mg/kg after 24 hrs relative to control; assay type: organism-based; conditions: in vivo, read-out: Activity
# Klebsiella pneumoniae [6] = test: Inhibition of RND efflux pump in Klebsiella pneumoniae isolate 116381 assessed as potentiation of minocycline-induced antibacterial activity by measuring minocycline MIC at 8 ug/ml after 18 to 24 hrs by microbroth dilution assay (reference value: 128 ug/ml); procedure, shortened: as §1
# Enterobacter cloacae [7] = test: Inhibition of RND efflux pump in Enterobacter cloacae isolate 117029 assessed as potentiation of minocycline-induced antibacterial activity by measuring minocycline MIC at 8 ug/ml after 18 to 24 hrs by microbroth dilution assay (reference value: 128 to 256 ug/ml); procedure, shortened: as §1
# Klebsiella pneumoniae [8] = test: Inhibition of RND efflux pump in Klebsiella pneumoniae isolate 116381 assessed as potentiation of minocycline-induced antibacterial activity at 8 ug/ml after 18 to 24 hrs by microbroth dilution assay; procedure, shortened: as §2
# Enterobacter cloacae [9] = test: Inhibition of RND efflux pump in Enterobacter cloacae isolate 117029 assessed as potentiation of minocycline-induced antibacterial activity at 8 ug/ml after 18 to 24 hrs by microbroth dilution assay; procedure, shortened: as §2
# Klebsiella pneumoniae [10] = test: Antibacterial activity against Klebsiella pneumoniae isolate 116381 after 18 to 24 hrs by microbroth dilution assay; assay type: functional; procedure, shortened: as §2
# Enterobacter cloacae [11] = test: Antibacterial activity against Enterobacter cloacae isolate 117029 after 18 to 24 hrs by microbroth dilution assay; assay type: functional; procedure, shortened: as §2
# [12] = system: Pseudomonas aeruginosa PAO1; test: Inhibition of RND efflux pump in Pseudomonas aeruginosa PAO1 assessed as increase in tetracycline uptake at 13.6 ug/ml measured at 1 min interval for 30 mins by fluorescence assay
# Procedure, shortened: (§3)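 Tetracycline uptake assay in P. aeruginosa PAO1: enhancement of tetracycline fluorescence as it enters cells, monitored with compound present at several concentrations.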
# [13] = system: Pseudomonas aeruginosa PAO1; test: Inhibition of RND efflux pump in Pseudomonas aeruginosa PAO1 assessed as potentiation of minocycline-induced antibacterial activity by measuring ratio of minocycline MIC after 25 serial passages to minocycline MIC at sub-MIC after 18 to 24 hrs by microbroth dilution assay
# Pseudomonas aeruginosa [14] = test: Induction of cytoplasmic membrane depolarization in Pseudomonas aeruginosa PAO1 at 16 ug/ml by DiSC3(5) dye based fluorescence assay; assay type: functional
# Procedure, shortened: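 Cytoplasmic membrane depolarization in P. aeruginosa PAO1, monitored by DiSC3(5) fluorescence across a range of compound concentrations. Colistin served as positive control.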
# Pseudomonas aeruginosa [15] = test: Induction of outer membrane permeabilization in Pseudomonas aeruginosa PAO1 assessed as increase in tetracycline uptake at 29 ug/ml measured at 1 min interval for 30 mins by fluorescence assay; assay type: functional; procedure, shortened: as §3
# Pseudomonas aeruginosa [16] = test: Antibacterial activity against Pseudomonas aeruginosa PAO1 assessed as ratio of MIC after 25 serial passages at sub-MIC to MIC after 1 passage by microbroth dilution assay; assay type: functional
# Pseudomonas aeruginosa [17] = test: Induction of membrane destabilization in Pseudomonas aeruginosa PAO1 assessed as increase in tetracycline uptake at 5 ug/ml measured at 1 min interval for 30 mins by fluorescence assay; assay type: functional
# Pseudomonas aeruginosa [18] = test: Antibacterial activity against XDR Pseudomonas aeruginosa isolate P262-101856 infected in Galleria mellonella assessed as protection against bacterial infection by measuring larval death at 75 mg/kg up to 24 hrs relative to control; assay type: functional
# Procedure, shortened: (§4)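 G. mellonella larvae infected with 1.0 × 10^5/mL CFU of XDR P. aeruginosa 101856. A single-dose injection of agent, alone or with minocycline, given 2 h post-infection. Survival scored up to 24 h. 15 larvae per experiment from different batches, two experiments per dosage (n = 30). Significance 0 vs 24 h at P ≤ 0.05.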
# Pseudomonas aeruginosa [19] = test: (§5) Inhibition of RND efflux pump in XDR Pseudomonas aeruginosa isolate P262-101856 infected in Galleria mellonella assessed as potentiation of minocycline-induced antibacterial activity by measuring larval death rate at 75 mg/kg co-treated with 75 mg/kg minocycline measured after 24 hrs relative to control; assay type: organism-based; set-up: scale not given: the % may be the effect or the level left; procedure, shortened: as §4
# [20] = system: Pseudomonas aeruginosa PAO1; test: Inhibition of RND efflux pump in Pseudomonas aeruginosa PAO1 assessed as increase in tetracycline uptake up to 8.2 ug/ml measured at 1 min interval for 30 mins by fluorescence assay; procedure, shortened: as §3
# Pseudomonas aeruginosa [21] = test: as §5, with “survival” for “death”; assay type: organism-based; procedure, shortened: as §4
# [22] = system: Pseudomonas aeruginosa PAO1; test: Inhibition of RND efflux pump in Pseudomonas aeruginosa PAO1 assessed as increase in tetracycline uptake up to 5.7 ug/ml measured at 1 min interval for 30 mins by fluorescence assay
molecule,measurement,setting,value
NC[C@H]1O[C@H](O[C@H]2[C@H](OCCCCCCCCCCN3CCN(Cc4cccc5ccccc45)CC3)[C@@H](O[C@H]3O[C@H](CO)[C@@H](O)[C@H](N)[C@H]3O)[C@H](N)C[C@@H]2N)[C@H](N)C[C@@H]1O.O=C(O)C(F)(F)F.O=C(O)C(F)(F)F.O=C(O)C(F)(F)F.O=C(O)C(F)(F)F.O=C(O)C(F)(F)F.O=C(O)C(F)(F)F.O=C(O)C(F)(F)F,MIC,[1],1 µg/mL
same,MIC,Pseudomonas aeruginosa [2],> 512 µg/mL
same,fractional inhibitory concentration index (FICI),[3],0.125 to 0.14
Cetrimonium bromide,fractional inhibitory concentration index (FICI),[3],0.75
NC[C@@H]1CN[C@@H](C(=O)N[C@H](CCc2ccccc2)C(=O)Nc2ccc3ccccc3c2)C1,MIC,[1],1 µg/mL
same,MIC,Pseudomonas aeruginosa [2],256 µg/mL
same,fractional inhibitory concentration index (FICI),[3],0.13
same,fold change (FC),[4],8
same,mortality at 24 h,[5],80%
same,MIC,Klebsiella pneumoniae [6],4 µg/mL
same,MIC,Enterobacter cloacae [7],8 µg/mL
same,fractional inhibitory concentration index (FICI),Klebsiella pneumoniae [8],0.06
same,fractional inhibitory concentration index (FICI),Enterobacter cloacae [9],0.13
same,MIC,Klebsiella pneumoniae [10],256 µg/mL
same,MIC,Enterobacter cloacae [11],64 µg/mL
same,inhibition,[12],Active
same,Ratio,[13],4
Cl.Cl.Cl.Cl.Cl.Cl.Cl.NC[C@H]1O[C@H](O[C@H]2[C@H](OCCCCN3CCN(Cc4cccc5ccccc45)CC3)[C@@H](O[C@H]3O[C@H](CO)[C@@H](O)[C@H](N)[C@H]3O)[C@H](N)C[C@@H]2N)[C@H](N)C[C@@H]1O,MIC,[1],4 µg/mL
same,MIC,Pseudomonas aeruginosa [2],512 µg/mL
same,fractional inhibitory concentration index (FICI),[3],0.25 to 0.5
COLISTIN,fractional inhibitory concentration index (FICI),[3],0.5
same,Activity,Pseudomonas aeruginosa [14],Active
same,Activity,Pseudomonas aeruginosa [15],Active
same,Ratio,Pseudomonas aeruginosa [16],> 1024
Cl.Cl.Cl.Cl.Cl.Cl.Cl.NC[C@H]1O[C@H](O[C@H]2[C@H](OCCCCCCCCN3CCN(Cc4cccc5ccccc45)CC3)[C@@H](O[C@H]3O[C@H](CO)[C@@H](O)[C@H](N)[C@H]3O)[C@H](N)C[C@@H]2N)[C@H](N)C[C@@H]1O,MIC,[1],2 µg/mL
same,MIC,Pseudomonas aeruginosa [2],> 512 µg/mL
same,fractional inhibitory concentration index (FICI),[3],0.125 to 0.25
Cl.Cl.Cl.Cl.Cl.Cl.Cl.NC[C@H]1O[C@H](O[C@H]2[C@H](OCCN3CCN(Cc4cccc5ccccc45)CC3)[C@@H](O[C@H]3O[C@H](CO)[C@@H](O)[C@H](N)[C@H]3O)[C@H](N)C[C@@H]2N)[C@H](N)C[C@@H]1O,MIC,[1],4 µg/mL
same,MIC,Pseudomonas aeruginosa [2],128 µg/mL
same,fractional inhibitory concentration index (FICI),[3],0.53
N#CC(C#N)=NNc1cccc(Cl)c1,Activity,Pseudomonas aeruginosa [17],Active
CN(C)c1ccc(O)c2c1C[C@H]1C[C@H]3[C@H](N(C)C)C(O)=C(C(N)=O)C(=O)[C@@]3(O)C(O)=C1C2=O [MINOCYCLINE],Activity,Pseudomonas aeruginosa [18],100%
same,Ratio,Pseudomonas aeruginosa [16],16
Fc1ccc([C@@H]2CCNC[C@H]2COc2ccc3c(c2)OCO3)cc1 [PAROXETINE],MIC,[1],8 µg/mL
same,MIC,Pseudomonas aeruginosa [2],512 µg/mL
same,fractional inhibitory concentration index (FICI),[3],1.02
same,Activity,Pseudomonas aeruginosa [19],100%
same,MIC,Klebsiella pneumoniae [6],128 µg/mL
same,MIC,Enterobacter cloacae [7],64 µg/mL
same,fractional inhibitory concentration index (FICI),Klebsiella pneumoniae [8],0.63
same,fractional inhibitory concentration index (FICI),Enterobacter cloacae [9],0.5
same,MIC,Klebsiella pneumoniae [10],128 µg/mL
same,MIC,Enterobacter cloacae [11],64 µg/mL
same,inhibition,[20],inactive
Cl.Cl.Cl.Cl.Cl.Cl.Cl.NC[C@H]1O[C@H](O[C@H]2[C@H](OCCCCCCN3CCN(Cc4cccc5ccccc45)CC3)[C@@H](O[C@H]3O[C@H](CO)[C@@H](O)[C@H](N)[C@H]3O)[C@H](N)C[C@@H]2N)[C@H](N)C[C@@H]1O,MIC,[1],4 µg/mL
same,MIC,Pseudomonas aeruginosa [2],> 512 µg/mL
same,fractional inhibitory concentration index (FICI),[3],0.25 to 0.5
c1ccc2c(CN3CCNCC3)cccc2c1,MIC,[1],8 µg/mL
same,MIC,Pseudomonas aeruginosa [2],512 µg/mL
same,fractional inhibitory concentration index (FICI),[3],1.02
same,Activity,Pseudomonas aeruginosa [18],100%
same,Survival,Pseudomonas aeruginosa [21],0%
same,Activity,Pseudomonas aeruginosa [19],100%
same,MIC,Klebsiella pneumoniae [6],128 µg/mL
same,MIC,Enterobacter cloacae [7],128 µg/mL
same,fractional inhibitory concentration index (FICI),Klebsiella pneumoniae [8],0.25 to 0.38
same,fractional inhibitory concentration index (FICI),Enterobacter cloacae [9],> 0.5
same,MIC,Klebsiella pneumoniae [10],> 512 µg/mL
same,MIC,Enterobacter cloacae [11],> 512 µg/mL
same,inhibition,[22],inactive
NC[C@H]1O[C@H](O[C@H]2[C@H](O)[C@@H](O[C@H]3O[C@H](CO)[C@@H](O)[C@H](N)[C@H]3O)[C@H](N)C[C@@H]2N)[C@H](N)C[C@@H]1O [TOBRAMYCIN],MIC,Pseudomonas aeruginosa [2],0.25 µg/mL
same,fractional inhibitory concentration index (FICI),[3],1.06
same,Ratio,Pseudomonas aeruginosa [16],256
